Assay results: ChEMBL document CHEMBL3792357, “4,6-Diphenylpyridines as Promising Novel Anti-Influenza Agents Targeting the PA-PB1 Protein-Protein Interaction: Structure-Activity Relationships Exploration with the Aid of Molecular Modeling” (J Med Chem, 2016)

How the values were obtained:
[1] = molecular target: PA/PB1 (Influenza A virus (A/Puerto Rico/8/1934(H1N1)), UniProt P03431+P03433); assay: Inhibition of Influenza A virus PR/8/34 6His-tagged PA (239 to 716 residues) interaction with GST-tagged PB1 (1 to 25 residues) expressed in Escherichia coli compound treated in DMEM serum-free medium measured after overnight incubation by ELISA
In short: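 Same coated 6His-PA(239–716)/GST-PB1(1–25) ELISA (400 ng PA, 200 ng PB1 peptide; overnight room temperature; HRP anti-GST/TMB, OD 450), but GST-PB1 and compounds or DMSO are dissolved in serum-free DMEM instead of PBS. DMSO = 100% interaction; PB1(1–15)-Tat as positive control. IC50 from mean ± SD, ≥2 experiments in duplicate.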

[2] = Cytotoxicity against MDCK cells assessed as decrease in cell viability after 48 hrs by MTT assay; assay type: cell-based, Canis lupus familiaris; conditions: dog
In short: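 MDCK cells at 5x10³/well exposed to 2-fold serial dilutions from 250 µM for 48 h. MTT (5 mg/mL) for 4 h at 37 °C, solubilisation 3 h, A620. DMSO wells = 100% viable; CC50 = concentration giving 50% viability loss. Mean ± SD, ≥3 independent experiments in duplicate.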

[3] = molecular target: PA/PB1 (Influenza A virus (A/Puerto Rico/8/1934(H1N1)), UniProt P03431+P03433); assay: Inhibition of Influenza A virus PR/8/34 6His-tagged PA (239 to 716 residues) interaction with GST-tagged PB1 (1 to 25 residues) expressed in Escherichia coli compound treated in PBS buffer measured after overnight incubation by ELISA
In short: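 Plates coated with 400 ng E. coli-expressed 6His-PA(239–716) for 3 h at 37 °C, then blocked with 2% BSA/PBS for 1 h. Then 200 ng GST-PB1(1–25) (GST as control) with compound or DMSO in PBS, overnight at room temperature. Detection with HRP anti-GST mAb and TMB, OD 450 nm. DMSO = 100% interaction; PB1(1–15)-Tat as reference. Mean ± SD, ≥3 experiments in duplicate.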

[4] = system: Influenza A virus; assay: Antiviral activity against Influenza A virus PR/8/34 infected in MDCK cells assessed as inhibition of plaque formation treated for 1 hr measured after 2 days by toluidine blue staining-based assay; assay type: functional, organism-based; conditions: A/Puerto Rico/8/1934(H1N1)
In short: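 MDCK confluent monolayers infected with PR8 (H1N1) at 40 PFU/well in DMEM with 1 µg/ml TPCK-trypsin, 0.14% BSA and compound, 1 h at 37 °C. Overlay of the same medium plus 1.2% Avicel and compound. After 2 days, fixed in 4% formaldehyde, stained with 0.1% toluidine blue and plaques counted. EC50 = 50% plaque inhibition. Ribavirin and oseltamivir as references. Mean ± SD, ≥3 independent experiments in duplicate.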

[5] = Selectivity index, ratio of CC50 for MDCK cells to EC50 for Influenza A virus PR/8/34 infected in MDCK cells; assay type: toxicity, cell-based; conditions: dog, read-out: Ratio CC50/EC50
[6] = Cytotoxicity against HEK293T cells assessed as decrease in cell viability after 24 hrs by MTT assay; assay type: cell-based, HEK-293T; conditions: human
In short: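 HEK 293T cells at 2x10⁴/well exposed to 2-fold serial dilutions from 250 µM for 24 h. MTT (5 mg/mL) for 4 h at 37 °C, solubilisation 3 h, absorbance at 620 nm. DMSO wells set as 100% viability; CC50 = 50% viability decrease. Mean ± SD, ≥3 independent experiments in duplicate.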

[7] = Ratio of IC50 for Influenza A virus PR/8/34 6His-tagged PA (239 to 716 residues) interaction with GST-tagged PB1 (1 to 25 residues) to EC50 for Influenza A virus PR/8/34 infected in MDCK cells
[8] = Inhibition of Influenza A virus RdRp transfected in HEK293T cells at 24 hrs by dual luciferase reporter gene-based minireplicon assay; assay type: cell-based; conditions: HEK-293T
In short: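 HEK 293T seeded at 2x10⁵/well; 24 h later calcium-phosphate transfected with PB1, PB2, PA and NP plasmids (100 ng/well each), pPolI-Flu-ffLuc (50 ng/well) and pRL-SV40 normaliser (50 ng/well) with compound or DMSO. Medium with compound replaced at 4 h; firefly/Renilla luciferase read at 24 h. Ribavirin reference. Mean ± SD, ≥2 experiments in duplicate.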

Row | SMILES | IC50 [1] | CC50 at 48 h [2] | IC50 [3] | EC50 [4] | selectivity ratio [5] | CC50 at 24 h [6] | Ratio IC50/EC50 [7] | EC50 [8]
1 | CSCC[C@H](N)C(=O)N[C@@H](CC(=O)O)C(=O)N[C@H](C(=O)N[C@@H](CC(N)=O)C(=O)N1CCC[C@H]1C(=O)N[C@H](C(=O)N[C@@H](CC(C)C)C(=O)N[C@@H](CC(C)C)C(=O)N[C@@H](Cc1ccccc1)C(=O)N[C@@H](CC(C)C)C(=O)N[C@@H](CCCCN)C(=O)N[C@H](C(=O)N1CCC[C@H]1C(=O)N[C@@H](C)C(=O)N[C@@H](CCC(N)=O)C(=O)O)C(C)C)[C@@H](C)O)C(C)C | 31.7 µM | > 250 µM | 35.9 µM | 49.7 µM | > 5 | > 250 µM | – | –
2 | Cc1cccc(NC(=O)CSc2nc(-c3ccccc3)cc(-c3ccccc3)c2C#N)c1 | 35.2 µM | > 250 µM | 175 µM | 9.2 µM | > 27.2 | > 250 µM | 19 | 86.6 µM
3 | Cc1cccc(NC(=O)CSc2nccc(-c3ccccc3)c2C#N)c1 | – | 41.5 µM | > 200 µM | > 10 µM | – | 180 µM | – | –
4 | Cc1cccc(NC(=O)CSc2nc(-c3ccccc3)ccc2C#N)c1 | – | 7.1 µM | > 200 µM | > 10 µM | – | 32 µM | – | –
5 | Cc1cccc(NC(=O)CSc2nc(-c3ccc(C(F)(F)F)cc3)cc(-c3ccc(C(F)(F)F)cc3)n2)c1 | 64.5 µM | > 250 µM | > 200 µM | 26.5 µM | > 9.4 | > 250 µM | – | 22 µM
6 | Cc1cccc(NC(=O)CCCSc2nc(-c3ccccc3)cc(-c3ccccc3)c2C#N)c1 | 145 µM | 41.5 µM | 140 µM | 8.2 µM | 5.1 | 95.6 µM | – | –
7 | CSc1nc(-c2ccccc2)cc(-c2ccccc2)c1C#N | – | 125 µM | 195 µM | > 50 µM | – | 144 µM | – | –
8 | Cc1cccc(NC(=O)COc2nc(-c3ccccc3)cc(-c3ccccc3)c2C#N)c1 | – | > 250 µM | > 200 µM | 93.9 µM | > 2.7 | > 250 µM | – | –
9 | N#Cc1cnc(-c2ccccc2)cc1-c1ccccc1 | – | 105 µM | 116 µM | 45.1 µM | 2.3 | > 250 µM | – | –
10 | Cc1cccc(NC(=O)CCc2nc(-c3ccccc3)cc(-c3ccccc3)c2C#N)c1 | – | > 250 µM | > 200 µM | > 100 µM | – | 140 µM | – | –
11 | Cc1cccc(NC(=O)CCSc2nc(-c3ccccc3)cc(-c3ccccc3)c2C#N)c1 | – | 13.9 µM | 122 µM | > 10 µM | – | 150 µM | – | –
12 | Cc1cccc(NC(=O)CSc2cc(-c3ccccc3)cc(-c3ccccc3)n2)c1 | 40.5 µM | 150 µM | 52.6 µM | 7.3 µM | 20.5 | > 250 µM | – | 30.8 µM
13 | N#Cc1c(-c2ccccc2)cc(-c2ccccc2)nc1SCC(=O)N1CCOCC1 | – | > 250 µM | 177 µM | 100 µM | > 2.5 | 184 µM | – | –
14 | Cc1cccc(NC(=O)CSc2nc(-c3ccccc3)cc(-c3ccccc3)n2)c1 | 113 µM | 10.1 µM | 165 µM | 3.5 µM | 2.9 | 22.3 µM | 47 | –
15 | Cc1cccc(NC(=O)CNc2nc(-c3ccccc3)cc(-c3ccccc3)c2C#N)c1 | > 200 µM | > 250 µM | > 200 µM | 28.6 µM | > 8.7 | > 250 µM | – | 46.3 µM
16 | Cc1cccc(NC(=O)/C=C/c2nc(-c3ccccc3)cc(-c3ccccc3)c2C#N)c1 | – | > 250 µM | 190 µM | 70.7 µM | > 3.5 | > 250 µM | – | –
17 | CCOC(=O)C1=C[C@@H](OC(CC)CC)[C@H](NC(C)=O)[C@@H](N)C1 [OSELTAMIVIR] | – | > 250 µM | – | 0.015 µM | > 16000 | > 250 µM | – | –
18 | NC(=O)c1ncn([C@@H]2O[C@H](CO)[C@@H](O)[C@H]2O)n1 [RIBAVIRIN] | – | > 250 µM | – | 12.8 µM | > 19.5 | > 250 µM | – | 23.8 µM
